OX1R antag-1 – antagonists of human orexin 1 receptor (OX1R) | AID 485270, 2010 | 1.8% of 330,000 active | OX1R-expressing cells, FRET antagonist read-out | inhibition, % at 6.6 µM | Orexin/Hypocretin receptor type 1 (Homo sapiens), O43613; in the data active means inhibition mostly above about 38%, no sharp cut-off; inactive means mostly below about 40%;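 further: 0% = agonist challenge alone and 100% = reference antagonist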
CHO parental Ca – ATP-evoked calcium signal inhibitors, parental CHO, primary screen, counter-screen for OX1R antagonist project, cell-based, fluorescence, Fluo-8 calcium dye. parental CHO-K1, ATP-induced calcium, Fluo-8 fluorescence. inhibition, % at 5.6 µM. 0.63% of 330,000 active. AID 463079, 2010;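 active means inhibition above that plate's mean sample inhibition plus 3 SD, cut at about 26% in these data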;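 further: 0% = ATP-challenged DMSO wells and 100% = DMSO wells without ATP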
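Material: parental CHO cells / Compound: single nominal dose of 5.6 µM per compound / Signal: Fluo-8 fluorescence / Replicates: singlicate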
GalR3 antag – GalR3 antagonists in HEK293 cells, primary screen, cell-based, fluorescence readout; inhibition, % at 3 µM; HEK293 GalR3-CNG cAMP membrane potential fluorescence; galR3 body fused to GalR1 C-terminus; Galanin receptor type 3 (Homo sapiens), O60755; 0.44% of 360,000 active;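 active means inhibition above the screen-wide average plus 3 SD, cut at about 13% in these data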;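 further: forskolin and galanin both at EC90 stimulate the cells; cAMP rise reported by CNG channel membrane potential dye signal; 0% = forskolin plus galanin with DMSO and 100% = forskolin alone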
Target sequence (O60755 1-299 limits assumed): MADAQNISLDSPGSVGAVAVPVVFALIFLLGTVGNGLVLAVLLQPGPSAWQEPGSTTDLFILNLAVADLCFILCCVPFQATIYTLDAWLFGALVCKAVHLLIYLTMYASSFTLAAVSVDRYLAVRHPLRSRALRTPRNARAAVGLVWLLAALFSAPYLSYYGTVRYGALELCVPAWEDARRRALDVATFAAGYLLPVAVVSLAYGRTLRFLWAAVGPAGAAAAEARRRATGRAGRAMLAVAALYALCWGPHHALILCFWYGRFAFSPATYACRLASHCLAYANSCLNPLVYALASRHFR
OX1R antag-2 – OX1R (HCRTR1) antagonists, primary screen, fluorescence, CHO/OX1R cells, Fluo-8 calcium, orexin A; Orexin/Hypocretin receptor type 1 (Homo sapiens), O43613; Fluo-8 calcium fluorescence; inhibition, % at 5 µM; 0.43% of 330,000 active; AID 434989, 2010;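 active means inhibition above its plate's threshold, mean inhibition of all tested compounds on the plate plus 3 SD, cut at about 37% in these data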;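 further: 0% = orexin A challenge wells and 100% = SB-334867-A antagonist wells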
GPR7 antagonist – GPR7 receptor antagonists, primary screen, cell-based, fluorescence, single concentration; Neuropeptides B/W receptor type 1 (Homo sapiens), P48145; GPR7-expressing cells, fluorescence antagonist assay; inhibition, % at 4.4 µM; 1.1% of 290,000 active; in the data active means inhibition above about 16%, passing the limit was not always enough;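 further: cells stimulated with the agonist NPW; 0% = agonist with vehicle and 100% = vehicle without agonist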
Target sequence (P48145 whole entry, looked up): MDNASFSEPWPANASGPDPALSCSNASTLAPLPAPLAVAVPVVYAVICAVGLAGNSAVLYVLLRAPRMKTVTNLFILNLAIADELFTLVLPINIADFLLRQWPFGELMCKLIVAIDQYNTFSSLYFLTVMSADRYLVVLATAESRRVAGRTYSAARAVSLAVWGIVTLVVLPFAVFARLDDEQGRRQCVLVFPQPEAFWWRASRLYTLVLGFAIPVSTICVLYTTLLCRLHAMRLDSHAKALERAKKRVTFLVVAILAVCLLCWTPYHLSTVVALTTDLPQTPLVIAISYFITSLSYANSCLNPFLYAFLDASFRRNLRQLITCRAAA
OX1R HTRF conf – OX1R (HCRTR1) antagonists, confirmation, cell-based, HTRF; 49% of 1,800 active; shares compounds with OX1R antag-1; OX1R-expressing cells, HTRF antagonist assay; inhibition, % at 6.6 µM; AID 492964, 2010; in the data active means inhibition above about 55%;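 further: CHO cells expressing OX1R stimulated with orexin A at about EC80; 0% = agonist challenge alone and 100% = reference antagonist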
CHO-K1 HTRF cnt – signal inhibition in parental CHO-K1 cells, counter-screen for OX1R antagonist project, cell-based, HTRF; shares compounds with OX1R antag-1; HTRF counterscreen; 48% of 1,800 active; inhibition, % at 6.6 µM; AID 493232, 2011; in the data active means inhibition above about 17%;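 further: 0% = agonist challenge with vehicle and 100% = vehicle alone without agonist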
Active calls of the source: *; . = not tested or not shown. Most compounds without a hit are left out; they make up all but 3.1% or so of the library.

SMILES	OX1R antag-1	CHO parental Ca	GalR3 antag	OX1R antag-2	GPR7 antagonist	OX1R HTRF conf	CHO-K1 HTRF cnt
COC(=O)c1cc2c(c3c4cc(OC)ccc4n(C(=O)c4ccccc4)c13)C(=O)N(Cc1ccco1)C2	.	.	-5	.	.	.	.
COC(=O)c1cc2c(c3c4cc(OC)ccc4n(S(=O)(=O)c4ccc(OC)cc4)c13)C(=O)N(Cc1ccco1)C2	.	.	0	.	.	.	.
CCOC(=O)c1nnn(-c2ccc([N+](=O)[O-])cc2[N+](=O)[O-])c1C	143*	-20	-8	-6	-3	46	73*
Nc1c([N+](=O)[O-])cnnc1-c1ccccc1	80*	-8	-2	2	-10	93*	101*
Clc1ccc(-c2cc3nc(NCc4cccc(Cl)c4)ccn3n2)cc1	.	.	-9	.	.	.	.
N#Cc1ccc(S(=O)(=O)N2CCCc3nc(-c4ccccc4)ccc32)cc1	.	.	-8	.	.	.	.
Cc1cccc(NC(=O)c2ccc(C)c(S(=O)(=O)N3CCOCC3)c2)n1	.	.	-4	.	.	.	.
CC1(C)OC2C(O1)[C@@H](CO)O[C@H]2n1cnc2c(N)ncnc21 (stereo partly drawn)	15	-24	0	-12	-14	.	.
Cc1noc(C)c1CS(=O)(=O)c1ccc([N+](=O)[O-])cc1	107*	10	-2	-7	-3	58*	58*
CCN(C(=O)CN1C(=O)c2ccc([N+](=O)[O-])cc2C1=O)C1CCS(=O)(=O)C1 (stereo not drawn)	90*	6	0	-5	.	64*	74*
CC(=O)Nc1ccc(-c2ccnc3c2CC(C)(C(=O)Nc2ccc(Cl)cc2)O3)cc1 (stereo not drawn)	.	.	-5	.	.	.	.
COc1ccc2oc(=O)c(C(=O)NCc3cccnc3)cc2c1	83*	-21	1	-24	-11	35	40*
COc1cc(Br)c(/C=C/c2ccc3cccc(O)c3n2)cc1OC	9	-1	-8	-10	-3	.	.
O=C(NCC1CCCN1S(=O)(=O)c1cccs1)C(=O)Nc1ccccc1 (stereo not drawn)	20	-11	-4	-14	.	.	.
O=C(CN1CCCCCC1)Nc1ccc(F)c(F)c1	6	-9	-3	-12	-1	.	.
CCOC(=O)N1CCN(C2=C(NS(=O)(=O)c3ccc(NC(C)=O)cc3)C(=O)c3ccccc3C2=O)CC1	83*	-11	-4	-5	-10	59*	83*
CCN(Cc1ccccc1)C(=O)COC(=O)c1cc(S(=O)(=O)Nc2c(C)n(C)n(-c3ccccc3)c2=O)ccc1C	81*	-27	-9	20	2	74*	-5
O=C(N[C@H](C(=O)N1CCC[C@H]1C(=O)NC1CCCC1)C1CCCCC1)c1ccco1	.	.	-9	.	.	.	.
Nn1cnnc1N/N=C/c1cccc(Cl)c1Cl	.	.	-7	.	-17	.	.
Cc1cccc(-n2nc([N+](=O)[O-])c(=NC3CCN(Cc4ccccc4)CC3)n2O)c1	83*	-17	-2	-22	-5	47	42*
O=C(O)CCCN1C(=O)c2ccc(C(=O)c3cccc([N+](=O)[O-])c3)cc2C1=O	86*	-4	1	-5	-8	40	52*
CC(=O)c1c(C)n([O-])c2cc(F)c(F)cc2[n+]1=O	81*	-12	-2	-2	-12	67*	54*
COc1ccc(NC(=O)C2CCCN(S(=O)(=O)c3cccc4cccnc34)C2)c(OC)c1 (stereo not drawn)	14	-22	-1	-32	-12	.	.
O=[N+]([O-])c1ccc(-n2cnc3ccccc32)c([N+](=O)[O-])c1	107*	-6	-1	-13	-10	39	45*
CCc1nnc(N/N=C/c2ccccc2Cl)n1N	96*	4	-2	-6	-10	19	13
SMILES	OX1R antag-1	CHO parental Ca	GalR3 antag	OX1R antag-2	GPR7 antagonist	OX1R HTRF conf	CHO-K1 HTRF cnt
O=C(Cc1cccs1)Nc1cccc(-c2nc3ccccc3o2)c1	77*	-21	-4	7	-14	74*	0
O=C1NC2(Nc3ccccc31)C(=O)Nc1ccccc12 (stereo not drawn)	80*	-25	-5	-8	-6	22	6
COc1ccc(/C=C/c2ccc3ccccc3[n+]2C)cc1OC	78*	5	.	-5	-5	70*	86*
COc1ccc(C(=O)Nc2ccc3ccccc3n2)cc1OC	77*	-17	-11	-2	-1	78*	1
COc1cccc2[nH]c3c(N4CCN(Cc5ccc6c(c5)OCO6)CC4)ncnc3c12	16	-17	5	-14	7	.	.
CC1=N/C(=C\c2ccc([N+](=O)[O-])cc2)C(=O)N1c1ccc(C)c(Cl)c1	.	.	-3	.	.	.	.
C#CCNC(=O)C[C@@H]1C[C@@]2(C(=O)OC)CC(C)(C)CC=C2N(CCCCCCCC)C1=O	.	.	-8	.	.	.	.
CCn1c(=O)c(=O)[nH]c2cc(C(=O)N3CCN(Cc4ccc5c(c4)OCO5)CC3)ccc21	5	-6	-1	4	20	.	.
O=C(Nc1cccc(-c2nc3ccccc3[nH]2)c1)c1ccccn1	88*	-17	-6	-14	-12	86*	9
CC(C)(C)C(=O)Nc1nnc([C@H]2C[C@H](O)[C@@H](CO)O2)s1	.	.	-2	.	.	.	.
COc1cccc2[nH]c3c(N4CCC5(CC4)OCCO5)ncnc3c12	11	-10	-3	-18	-13	.	.
CC/C(C)=N\N=C\c1c(O)n(CC)c2cc(C3=NNC(=O)CC3)ccc12	88*	-13	.	-7	-17	21	14
O=C(Cc1cccs1)N=Nc1c(O)[nH]c2ccccc12	17	-10	-7	-14	4	.	.
Cc1ccc(C(=O)OC2CCN(c3ccc([N+](=O)[O-])cc3)CC2)cc1	13	-2	-6	-4	-13	.	.
COCCCn1c(=N)c(C(=O)NCC2CCCO2)cc2c(=O)n3ccccc3nc21 (stereo not drawn)	93*	-18	-3	-12	-2	48	65*
O=C(CNSc1ccc([N+](=O)[O-])cc1[N+](=O)[O-])OCc1ccccc1	.	.	-3	.	.	.	.
O=C(OCc1ccccc1)N1CCN(C(c2ccnc3ccccc23)c2nnnn2-c2ccc3c(c2)OCCO3)CC1 (stereo not drawn)	.	.	-2	.	.	.	.
COC(=O)C1=C(C)N(Cc2ccccc2C(F)(F)F)C(=NCc2cccc(C(F)(F)F)c2)NC1c1ccc(F)cc1 (stereo not drawn)	.	.	-2	.	.	.	.
CC1CCN(C(=S)Nc2ccc(SC(F)F)cc2)CC1	2	4	-7	-6	3	.	.
O=C(/C=C/c1ccccc1)NCc1cccnc1	6	-18	-3	-22	0	.	.
CC(C)(C)C(=O)N1CCN(c2ccc(NC(=O)c3ccc([N+](=O)[O-])o3)cc2)CC1	78*	-1	-4	-12	5	30	-12

Bioassay records deposited in PubChem by The Scripps Research Institute Molecular Screening Center.
